# A selection: hits, their analogues and other compounds. The true share with any hit is near 3.1%.
# TbHK1 inh: T. brucei hexokinase 1 inhibition; recombinant TbHK1, G6PDH-coupled NADH A340; inhibition, % at 10 µM; actives 0.11% (n = 220,000); AID 1430;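 active = inhibition of 50% or more in the single-dose primary screen; inactive = inhibition below 50%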
# HSP90 refold inh: HSP90 refolding inhibition in rabbit reticulocyte lysate. AID 1789. inhibition, % at 5.6 µM. luciferase refolding luminescence, 3 h. actives 0.91% (n = 290,000);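 active = inhibition above the screen-wide mean plus 3 SD, computed separately per campaign, cut at about 16% in these data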;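 also: 0% = DMSO wells and 100% = 60 µM geldanamycin wells; inhibitors lower the luminescence because luciferase stays unfolded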
# HSF1 inh: HSF1 inhibition; NIH3T3-HGL HSE-luciferase, MG132-induced, luminescence 8 h; active compounds read low; activity change, negative = inhibition, % at 7.5 µM (by protocol); actives 0.77% (n = 300,000); AID 2098;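 active = more than half of replicate wells show activity change below -50%, luminescence cut by over half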;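 also: luciferase reports HSF-1 transcriptional activity via heat shock element; 0% = median of DMSO wells and -100% = zero luminescence signal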
# Hsp70 act: transcriptional activators of Hsp70. HeLa Hsp70 promoter luciferase reporter, luminescence; scaled: vehicle 0, proteasome-inhibitor control 100%. activation, % at 10 µM. actives 0.04% (n = 200,000);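 active = activation above the mean across all tested compounds plus 3 SD, cutoff set per campaign, cut at about 5.5% in these data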;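 also: 100% = MG132 at 30 µM as the positive control and 0% = DMSO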
# HKDC1 inhibitor: inhibitors of human hexokinase HKDC1. inhibition, % at 20 µM. recombinant HKDC1, G6PDH/diaphorase resazurin coupled fluorescence. Q2TB90. actives 0.16% (n = 340,000);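 active = inhibition above about 35% when tested at 20 µM, limit read from the data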;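 also: plate controls were DMSO wells with enzyme for no effect and DMSO wells lacking enzyme for full effect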
# Target sequence (Q2TB90 whole entry, looked up): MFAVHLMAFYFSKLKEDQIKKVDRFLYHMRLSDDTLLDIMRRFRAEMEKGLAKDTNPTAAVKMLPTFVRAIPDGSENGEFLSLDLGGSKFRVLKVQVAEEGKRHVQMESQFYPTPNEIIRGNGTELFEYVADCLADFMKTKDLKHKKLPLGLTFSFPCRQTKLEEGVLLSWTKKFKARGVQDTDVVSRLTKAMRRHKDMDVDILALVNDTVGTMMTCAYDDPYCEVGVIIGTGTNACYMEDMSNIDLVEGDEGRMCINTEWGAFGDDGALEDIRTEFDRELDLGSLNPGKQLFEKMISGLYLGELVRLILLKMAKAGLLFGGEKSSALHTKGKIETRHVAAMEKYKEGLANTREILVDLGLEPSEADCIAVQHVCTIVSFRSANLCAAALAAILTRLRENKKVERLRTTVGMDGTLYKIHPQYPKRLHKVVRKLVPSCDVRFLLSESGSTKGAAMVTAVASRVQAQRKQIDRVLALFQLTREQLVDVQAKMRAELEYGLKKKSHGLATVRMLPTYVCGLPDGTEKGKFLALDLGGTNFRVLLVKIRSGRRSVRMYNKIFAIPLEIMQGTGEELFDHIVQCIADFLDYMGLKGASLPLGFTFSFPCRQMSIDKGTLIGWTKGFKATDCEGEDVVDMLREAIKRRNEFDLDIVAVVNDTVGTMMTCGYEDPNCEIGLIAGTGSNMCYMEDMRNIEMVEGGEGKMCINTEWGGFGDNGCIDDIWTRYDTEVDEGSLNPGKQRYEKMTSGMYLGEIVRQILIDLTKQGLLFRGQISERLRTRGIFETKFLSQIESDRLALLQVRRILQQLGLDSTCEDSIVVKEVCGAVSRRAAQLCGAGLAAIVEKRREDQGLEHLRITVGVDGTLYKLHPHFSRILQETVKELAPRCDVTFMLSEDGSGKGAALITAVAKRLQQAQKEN
#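 Test system: HK5 enzyme. Quantity: 5 µg/mL HK5 final. Reagent: glucose and ATP substrates. Schedule: 90 min reaction incubation at room temperature, dark. Technique: resazurin-to-resorufin fluorescence via G6PDH and diaphorase coupling, 525/613 nm. Control set: DMSO wells with and without enzyme mix.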
# HSF-1 act: increases HSF-1 driven luciferase reporter signal; NIH3T3-HGL HSF-1 luciferase reporter, MG132, 8 h; 100% = twice DMSO control signal; AID 504408; activation, % at 9 µM; actives 1.7% (n = 300,000);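 active = mean replicate activation of at least 50% with a set share of replicates each reaching 50%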;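 also: 0% = median of the neutral control wells and 100% = twice that signal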
# * marks the source's active call; other numbers are inactive results; nt = no result shown.
SMILES,TbHK1 inh,HSP90 refold inh,HSF1 inh,Hsp70 act,HKDC1 inhibitor,HSF-1 act
O=[N+]([O-])c1cccnc1SCc1ccccc1,nt,-2,5,nt,0,7
O=C(NNS(=O)(=O)c1ccccc1)c1ccc([N+](=O)[O-])cc1,nt,-5,1,nt,5,0
COc1ccc(S(=O)(=O)Nc2nc3ccccc3s2)cc1,-4,-2,-2,-1,-2,6
O=C(O)c1cccc(NC2=C(Cl)C(=O)c3ccccc3C2=O)c1,-4,-7,-88*,0,-17,-90
COC(=O)C1=C(C(=O)OC)[C@]2([C@H]3CC=CCN[C@@H](Cc4ccccc4)C(=O)N3Cc3ccccc3)C=C[C@H]1O2,nt,nt,nt,nt,2,nt
CCC1(CC(C)C)SC(N)=NC1=O (configuration not stated),nt,nt,nt,nt,-5,nt
CCc1occc(=O)c1Oc1cc(NN2CCCCC2)c([N+](=O)[O-])cc1[N+](=O)[O-],nt,-3,-2,nt,-4,13
Cc1cc(C(=O)CCl)c(C)n1CCc1ccc(F)cc1,-6,-5,-1,0,28,31
O=C1C=C(c2cccc(CO)c2)C[C@@H](c2ccc(Cl)cc2)C1,nt,nt,nt,nt,6,nt
Oc1ccccc1/C=N/NC(=S)NC1CC2CCC1C2 (configuration not stated),-16,1,9,nt,-29,34
O=C(/C=C/c1ccc(Cl)cc1)NC(=S)Nc1ccc(NC(=O)c2ccco2)cc1,-19,0,32,0,-4,64*
Cc1ccc(-c2nc3cnccn3c2Nc2c(C)cccc2C)o1,-14,-2,-82*,0,2,-85
CC(C)c1ccc(O)c(NC(=O)c2cccnc2)c1,-6,0,4,0,-7,-16
COc1c(OC(C)=O)ccc(/C=C/c2ccc3cccc(OCc4ccccc4)c3n2)c1[N+](=O)[O-],-4,14,45,0,-8,61*
COc1ccc(N(C(=O)c2ccco2)C(C(=O)NC2CCCCC2)c2cccs2)cc1OC (configuration not stated),11,2,2,0,-7,13
S=c1[nH]nc(-c2cnccn2)n1-c1ccccc1,-20,6,-67*,0,-3,-75
Cn1c(/C=C/c2ccccc2)nc2ccccc2c1=O,nt,2,-80*,nt,2,-84
CCN(CC)S(=O)(=O)c1cccc(C(=O)OC2CC(C)OC2=O)c1 (configuration not stated),nt,16*,-2,nt,3,1
CC(C)=C1C2CCC1C1C(=O)N(c3ccc(C)c(C)c3)C(=O)C21 (configuration not stated),37,7,-71*,0,-11,-78
CCCn1c(SCc2ccccc2)nc2c1c(=O)[nH]c(=O)n2C,-4,-1,6,0,-4,26
C/C(=N\NC(=O)COc1ccc([N+](=O)[O-])cc1)c1ccco1,nt,nt,nt,nt,0,nt
O=[N+]([O-])c1ccc(C(O)CSC(=S)N2CCCCC2)cc1 (configuration not stated),nt,4,34,nt,1,70*
CN(C)C(=O)COC(=O)c1ccccc1OCC(=O)Nc1ccc(SC(F)F)cc1,-3,-3,-2,0,-8,-9
CSCCC(NC(=O)COc1ccccc1)C(=O)N(C)Cc1ccc(Cl)cc1Cl (configuration not stated),nt,nt,nt,nt,-1,nt
Clc1ccc(-c2cc(CSc3ccccc3)on2)cc1,5,-3,33,0,-2,66*
SMILES,TbHK1 inh,HSP90 refold inh,HSF1 inh,Hsp70 act,HKDC1 inhibitor,HSF-1 act
Clc1ccc(-c2nnc(SCc3nc4ccccc4[nH]3)o2)c(Cl)c1,2,0,45,0,-5,75*
Nc1nc2ccccc2n1/N=C/c1ccc([N+](=O)[O-])s1,31,-4,58,0,-4,99*
O=C(CCN1C(=O)C2CCCCC2C1=O)Nc1ccc(Br)cc1F (configuration not stated),nt,nt,-2,nt,3,-15
COc1ccc([C@H]2CC(=O)C=C(c3cccc(NC(C)=O)c3)C2)cc1,nt,nt,nt,nt,2,nt
COc1ccc(/C=C/C(=O)c2ccc(C)c([N+](=O)[O-])c2)cc1O,-7,-3,22,0,25,67*
OC(CNCCN1CCNCC1)Cc1ccccc1 (configuration not stated),nt,nt,nt,nt,-8,nt
Cc1cc2cc(CN(Cc3cccs3)C(=S)NCc3ccco3)c(=O)[nH]c2cc1C,28,2,19,0,-3,63*
CCOc1ccccc1NC(=O)C(c1ccccc1)N1CCN(C(=O)c2ccco2)CC1 (configuration not stated),nt,nt,nt,nt,3,nt
CCOc1ccc(C2=Nc3ccc(Br)cc3C(c3ccc(N4CCOCC4)cc3)=NN2)cc1,-20,1,17,0,-11,58*
Cc1ccc(S(=O)(=O)Nc2cccnc2)c(C)c1C,nt,2,-83*,nt,-2,-87
CCn1c(SCC(=O)c2ccc(Cl)cc2)nnc1C(C)C,23,0,148,0,2,145*

# Source: PubChem BioAssay
